# MrgX1 antag: antagonists of human MrgX1 receptor. MRGX1-HEK293 calcium flux, Fluo-4, BAM8-22 antagonism; active compounds read low. B-score at 10 µM. 310,000 tested, 1.3% active;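 active = calcium-response B-score plate-corrected more than 3 library SD below zero, starting fluorescence within 5 deviations, no agonist response on first addition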;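 note: peak minus trough fluorescence over baseline after final BAM8-22 challenge near maximal dose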
# RGS4 block: inhibitors of human RGS4 | P49798 | HEK293 M3R/RGS4 inducible, Fluo-4 calcium flux; active compounds read high; triggered by carbachol at its EC20 | B-score at 10 µM | 310,000 tested, 0.45% active | AID 463165;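 active = B-score, a plate-corrected calcium signal, over three deviations above library mean, with baseline fluorescence within five deviations of library mean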;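 note: RGS4 expression induced by doxycycline in cells with stable M3 receptor; B-score is computed from the integrated fluorescence ratio over baseline after carbachol; higher B-score means a larger calcium signal and so more RGS4 inhibition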
# Target sequence (P49798 whole entry, looked up): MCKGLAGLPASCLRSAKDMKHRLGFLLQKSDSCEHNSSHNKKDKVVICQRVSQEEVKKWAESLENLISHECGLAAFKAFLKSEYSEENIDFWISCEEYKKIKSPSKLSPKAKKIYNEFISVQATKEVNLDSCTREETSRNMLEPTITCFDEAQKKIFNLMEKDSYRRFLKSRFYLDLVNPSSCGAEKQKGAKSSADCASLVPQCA
# MrgX1 PAM: human MrgX1 positive allosteric modulation, primary screen; Q96LB2; MrgX1-HEK293, Fluo-4 calcium flux, FDSS; active compounds read high; B-score at 10 µM; 310,000 tested, 0.63% active;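 active = plate-corrected calcium response at least 3 library SD above typical, normal starting fluorescence, not activating the receptor alone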;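 note: compound read alongside a low EC10 to EC30 dose of BAM8-22 agonist; peak minus trough fluorescence over baseline measured at the second addition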
# RGS4 pot: potentiators or activators of RGS4. HEK293 M3R/inducible RGS4, carbachol calcium flux Fluo4; active compounds read low. B-score at 10 µM. 310,000 tested, 0.92% active;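 active = B-score of the integrated calcium signal more than 4 SD below the library mean, with starting fluorescence not abnormally high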;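 note: negative B-score means reduced calcium response which marks RGS4 activation or potentiation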
#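 Also added: carbachol at ECmax as muscarinic agonist stimulus; Assay system: HEK293 cells with stable M3R and inducible RGS4; Timing: overnight RGS4 induction, 30 min dye load 37 °C, 20 min compound RT; Measured by: Fluo4-AM (2 µM) calcium-flux fluorescence, kinetic read.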
# MrgX1 ag: activates human MrgX1 receptor signaling | MrgX1-HEK293 cells, Fluo-4 calcium fluorescence, agonist mode; active compounds read high | 310,000 tested, 0.44% active | Q96LB2 | AID 588627 | B-score at 10 µM;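 active = calcium response B-score plate-corrected fluorescence ratio at least 3 library SD, with starting fluorescence B-score inside 5 SD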
#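 Assay system: stable human MrgX1 HEK293 cell line. Quantity: 15,000 cells per well. Schedule: cells plated overnight, dye loaded 0.5 h 37 °C, 0.5 h room temperature. Detection: Fluo-4 NW calcium-flux fluorescence, kinetic read. Read-out basis: peak-minus-minimum fluorescence over baseline, converted to B scores. Control set: positive and negative control wells on each plate.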
# Kir21 block: blocks the mouse Kir2.1 inward-rectifier potassium channel; HEK293-Kir2.1, FluxOR thallium flux fluorescence; active compounds read low; B-score at 10 µM; 310,000 tested, 0.85% active;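 active = fluorescence ratio B-score at or below minus 3 SD of library scores, with starting-brightness B-score within 2 SD, cut at about -4.2 in these data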;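 note: channel flux triggered by added potassium and thallium sulfate stimulus; B-score of peak minus minimum fluorescence over baseline after thallium stimulus; more negative B-score means stronger Kir2.1 block with less thallium influx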
# Target sequence (P35561 whole entry, looked up): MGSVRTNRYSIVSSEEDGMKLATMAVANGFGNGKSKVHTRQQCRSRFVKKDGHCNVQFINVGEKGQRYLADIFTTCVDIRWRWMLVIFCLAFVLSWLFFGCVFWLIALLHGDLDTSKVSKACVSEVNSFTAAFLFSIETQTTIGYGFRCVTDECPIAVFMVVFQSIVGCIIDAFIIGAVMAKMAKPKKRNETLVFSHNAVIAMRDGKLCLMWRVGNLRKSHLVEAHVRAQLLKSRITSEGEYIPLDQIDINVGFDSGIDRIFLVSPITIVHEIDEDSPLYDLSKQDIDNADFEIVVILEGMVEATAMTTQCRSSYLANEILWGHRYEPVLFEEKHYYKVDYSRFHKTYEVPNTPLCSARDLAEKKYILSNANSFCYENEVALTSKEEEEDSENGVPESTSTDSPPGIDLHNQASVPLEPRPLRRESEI
# MrgX1 antag conf: confirmation of human MrgX1 receptor antagonists; MrgX1-HEK293, BAM8-22 calcium flux, Fluo-4; active compounds read low; 2,300 tested, 19% active; AID 602420; remaining BAM8-22 calcium response % of control (active compounds read low), % at 10 µM; shares compounds with MrgX1 antag;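 active = remaining agonist calcium response no higher than 100% minus 3 SD of agonist-only control wells, with starting fluorescence near control levels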;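 note: agonist BAM8-22 given at a near maximal EC90 to ECmax level; peak minus minimum fluorescence divided by baseline after agonist addition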
# HEK293 Ca flux: counter-screen for MrgX1 antagonists: effect in parental HEK293 cells | fluorescence ratio F(max-min)/F0 at 10 µM | shares compounds with MrgX1 antag | 4,000 tested, 2% active | Fluo-4 calcium fluorescence, FDSS | AID 624111;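 active = duplicate-averaged calcium fluorescence ratio at least three times the standard deviation of buffer wells, a nonspecific response in parental cells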
# HEK293 Ca counter: counter-screen for MrgX1 allosteric activators: effect in parental HEK293 cells. shares compounds with MrgX1 antag. parental HEK293 calcium flux, Fluo-4 fluorescence ratio; active compounds read high. fluorescence ratio F(max-min)/F0 at 10 µM. 4,000 tested, 0.4% active. AID 624114;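 active = calcium fluorescence ratio, averaged over duplicates, at least 3 SD of the buffer-well ratio, meaning a nonspecific response in receptor-free cells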;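 note: untransfected parental HEK293 lacking MrgX1 used as counterscreen for MrgX1 allosteric activators; fluorescence change taken during the second addition on a kinetic imager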
# HEK293 Ca cntr2: activity in parental HEK293 cells lacking MrgX1 receptor; fluorescence ratio F(max-min)/F0 at 10 µM; Fluo-4 calcium fluorescence (FDSS); active compounds read high; 4,000 tested, 8.7% active; shares compounds with MrgX1 antag;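 active = calcium fluorescence ratio at least three times the spread of buffer wells, meaning a non-specific response in parental cells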
# Active calls of the source: *; i = inactive; · = not tested or not shown. The list is not random: actives were taken first. Their share in the collection is about 4.1%.
SMILES,MrgX1 antag,RGS4 block,MrgX1 PAM,RGS4 pot,MrgX1 ag,Kir21 block,MrgX1 antag conf,HEK293 Ca flux,HEK293 Ca counter,HEK293 Ca cntr2
O=C(NC(NC(=S)Nc1cc(Cl)ccc1Cl)C(Cl)(Cl)Cl)c1ccco1 (centres undefined),-5.83*,i,i,i,i,-0.98,59.6%*,i,i,i
COc1ccc2cc(Br)ccc2c1CC(=O)NCCCN1CCOCC1,i,i,i,i,i,-0.21,·,·,·,·
Cc1ccccc1-n1c(=O)n(Cc2ccccc2)c(=O)c2[nH]cnc21,i,i,i,i,i,0.25,·,·,·,·
Cc1nc2ccc(NC(=O)Cc3ccc(Br)cc3)cc2s1,i,i,i,i,i,-0.75,·,·,·,·
CSc1ccc(NC(=O)N2CC=C(n3c(=O)[nH]c4ccccc43)CC2)cc1,-4.66*,i,i,i,i,0.4,i,i,i,i
CCn1c(-c2csc(-c3ccc(Cl)cc3)n2)n[nH]c1=S,-5.97*,i,i,i,i,-0.73,i,i,i,i
Cc1nn2c(N3CCOCC3)cc(C(C)(C)C)nc2c1-c1ccc(Cl)cc1,·,i,·,i,·,1.22,·,·,·,·
O=C(Nc1ccc(S(=O)(=O)Nc2ccccc2)cc1)c1ccc(CN2CCOCC2)cc1,-4.55*,i,i,i,i,0.25,78.9%*,i,i,i
Cc1nn(C)cc1CNC(=O)c1cnn2c(C(F)F)cc(C3CC3)nc12,-4.73*,i,i,i,i,0.34,i,i,i,i
COc1ccc2nc(-c3ccc(F)cc3)sc2c1,-4.57*,i,i,i,i,0.28,i,i,i,i
COc1ccccc1OCC(=O)Nc1nnc(C2CCCC2)s1,i,i,i,i,i,-1.36,·,·,·,·
CCN(CC)CCOCCOC(=O)C1(c2ccccc2)CCCC1,i,i,i,i,i,-2.73,·,·,·,·
CCC(C)NC(=O)N1c2ccccc2Sc2ccccc21 (centres undefined),i,i,i,i,i,-1.56,·,·,·,·
COc1ccc(N2CC(O)(c3ccc(F)cc3)[N+]3=C2CCCC3)cc1 (centres undefined),i,i,i,i,i,-0.02,·,·,·,·
CCn1c(=O)c2cc(C(=O)Nc3ccc(OC)cc3OC)sc2c2ccccc21,i,i,i,i,i,0.4,·,·,·,·
CC(=O)NC(Cc1ccccc1F)C(=O)NC1CCN(S(=O)(=O)c2ccccc2)CC1 (centres undefined),·,i,·,i,·,-0.11,·,·,·,·
CCn1c(SCC(=O)Nc2cccc(C)n2)nc2c1c(=O)n(C)c(=O)n2C,-5.92*,i,i,i,i,-2.1,i,i,i,i
CCOc1nc(Nc2ccc(OC)c(Cl)c2)nc(OCC)n1,-4.8*,i,i,i,i,0.95,i,i,i,i
CCOC(=O)C1=C(C)N(C)C(C)=C(C(=O)OCC)C1c1ccccn1,-7.15*,i,i,i,i,0.08,i,i,i,i
CCOC(=O)c1cnn(-c2ccccc2)c1N,-4.72*,i,i,i,i,-0.79,i,i,i,i
Cn1c(CCC(=O)OCC(=O)NCC(F)(F)F)nc(=O)c2ccccc21,-5.59*,i,i,i,i,0.22,i,i,i,i
CC(C)COc1ccc(Br)cc1CNC(C)(C)C,i,i,i,i,i,-1.98,·,·,·,·
COCCn1c(Cc2ccccc2)nnc1SCC(=O)N1CCOCC1,i,i,i,i,i,0.98,·,·,·,·
Cc1cccc(-n2ncc3c(NC(C)C)ncnc32)c1,i,i,i,i,i,-1.29,·,·,·,·
CN(Cc1nc2ccccc2n1C)S(=O)(=O)c1ccc(F)cc1,i,·,i,·,i,·,·,·,·,·
SMILES,MrgX1 antag,RGS4 block,MrgX1 PAM,RGS4 pot,MrgX1 ag,Kir21 block,MrgX1 antag conf,HEK293 Ca flux,HEK293 Ca counter,HEK293 Ca cntr2
O=C(Nc1cccc(Cl)c1)C1CCCCC1,-5.39*,·,i,·,i,·,i,i,i,i
Cc1cc(NCCCN2CCOCC2)n2c(nc3ccccc32)c1C#N,-5.99*,i,i,i,i,-0.11,78.3%*,i,i,i
O=C(CSc1n[nH]c(=O)n1C1CC1)Nc1cc(Cl)ccc1Oc1ccccc1,-8.42*,i,i,i,i,1.18,i,i,i,i
C=CCOc1ccc(S(C)(=O)=O)cc1,i,i,i,i,i,0.01,·,·,·,·
Cc1ccc(C)c(NS(=O)(=O)c2ccc3[nH]c(=O)[nH]c3c2)c1,i,i,i,i,i,0.63,·,·,·,·
O=C(Nc1c(-c2cccs2)nc2ccccn12)c1ccc2ccccc2c1,i,i,i,i,i,0.36,·,·,·,·
COc1ccc(CC(=O)OCC(=O)Nc2ncc(Cl)cc2Cl)cc1,-4.69*,i,i,i,i,-1.02,i,i,i,i
COc1ccc(CC(=O)NCC(=O)Nc2ccccc2Br)cc1,-6.03*,i,i,i,i,0.93,i,i,i,i
CCOC(=O)c1nn(-c2sc(C(=O)OC)c(C)c2C(=O)OC)cc1O,-6.78*,i,i,i,i,0.64,61.6%*,i,i,i
CCOC(=O)CNC(=O)C(CO)NC(=O)OCc1ccccc1 (centres undefined),i,i,i,i,i,-0.31,·,·,·,·
C=CCOc1c(Cl)cc(C(=S)N2CCCC2)cc1OCC,-6.92*,i,i,i,i,-0.44,i,i,i,i

# Assay outcomes: PubChem, Johns Hopkins Ion Channel Center
